Assay [1] is described as follows: inhibitors of TNFa-induced NFkB p65 translocation, primary screen, imaging, HUVEC, MLSMR starter and 10KST1 sets (AID 438;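 active means inhibition above 20% together with a positive visual image hit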;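 further: compound added about 3h40 before a 20 min TNFalpha stimulation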;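 on inhibition: signal is the nuclear over cytoplasmic p65 intensity ratio per well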). The settings on record: HUVEC TNFa-induced p65 nuclear translocation; cell count: measured here: nuclei count (cytotoxicity indicator), at 2.08 µM; inhibition: at 2 µM, stronger effect = higher value, 0% TNFa-plus-vehicle, 100% no-TNFa wells.
The nature of assay [2]: reduction of polyQ htt aggregates in cells – imaging, exon1htt(103Q)mCFP cells, high-content imaging, primary screen (AID 483;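 active means visual image review flags a hit and inhibition of aggregation exceeds 20%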;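 further: compound exposure lasted 3 days before fixation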;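 on nuclei count: percent of the per-plate median nuclei count of sample wells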). The settings on record: exon1htt(103Q)mCFP cell line, aggregate imaging, at 2 µM; inhibition of aggregation: stronger effect = higher value; nuclei count: measured here: cell count, toxicity.
Assay [3] is described as follows: endothelial E-selectin expression blockers – imaging, HUVEC, immunofluorescence, MLSMR starter and 10KST1 sets, primary screen (AID 487;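 active means visually confirmed hit in the image check and inhibition above 20%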;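 on inhibition: signal is fraction of cell area covered by stained E-selectin grains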;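 on nuclei count: 100% = median nuclei count of all wells on the same plate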). The settings on record: HUVEC TNFalpha-induced E-selectin immunofluorescence imaging, at 2 µM; inhibition: stronger effect = higher value; nuclei count: measured here: cell number, toxicity.
Assay [4] concerns the target Voltage-gated potassium channel subunit beta-2 (Rattus norvegicus) (UniProt P62483). As to the kind of experiment: inhibitors of rat Kvbeta2 reductase activity – biochemical, NADPH fluorescence, primary screen (AID 622;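 active means fluorescence slope higher than the sample average by over 3 SD, cut at about -0.22 in these data, passing the limit was not always enough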;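 further: slope of raw intensity against log time taken from 70 to 1610 s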). The settings on record: recombinant KvBeta, 4-cyanobenzaldehyde reduction, at 10 µM, stronger effect = higher value.
Assay [5] has the same target. As to the kind of experiment: enhancers of rat Kvbeta2 NADPH turnover – biochemical, NADPH fluorescence, primary screen (AID 623;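 active means NADPH fluorescence slope more negative than the mean of all samples by about 3 SD, 99.7% confidence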;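 further: fluorescence intensity change per second fitted from 20 to 320 s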). The settings on record: Recombinant KvBeta, NADPH fluorescence decrease slope, 10 min; at 10 µM; stronger effect = lower value.
In assay [6] the target is Muscarinic acetylcholine receptor M4 (Homo sapiens) (UniProt P08173). As to the kind of experiment: M4-linked GIRK flux change, two-sided – cell-based, HEK293 M4/GIRK, thallium flux, BTC-AM, M4 allosteric agonist project, primary screen (AID 625;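 active means fluorescence slope after compound addition differing from the mean of all tested samples at 99.7% confidence, mostly higher but some lower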;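 further: thallium influx through GIRK channels coupled to M4 in HEK293 cells with BTC-AM dye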). The settings on record: at 10 µM, actives lie on both sides. The essentials:
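System: HEK293 cells with M4 receptor and GIRK channels | Incubation: Cells overnight at 37 °C, BTC-AM loading 1 h, reads 2 min total | Technique: Kinetic BTC-AM fluorescence sampled at 1 Hz, 10 s pre-addition baseline | Measure: Post-addition slope, 15–24 s, of baseline-normalized fluorescence | Control set: Carbachol positive, DMSO negative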

Assay [7] in a line: blockers of RIG-like receptor reporter activation – cell-based, Sendai virus stimulus, luciferase, 10K MLSCN set, TLR/RLR signaling modifier project, primary screen (AID 602276).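 Further: firefly luciferase from ISG56 promoter only with Renilla not read in this screen; 0% = Sendai virus plus DMSO and 100% = medium plus DMSO without virus.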 The settings on record: HEK293 RL24 IRF3 luciferase reporter, at 10 µM, stronger effect = higher value. For orientation: In a reporter assay the amount or activity of a reporter protein is the signal.
Assay [8] is described as follows: TLR3 IRF3 reporter activation blockers – cell-based, poly I:C stimulus, luciferase, 10K MLSCN set, primary screen (AID 602277;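 active means inhibition of the reporter signal at or above 50%; inactive means inhibition below 50%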). The settings on record: HEK293-TLR3 RL24 IRF3 luciferase reporter, at 10 µM, stronger effect = higher value.

Molecules are shown by their SMILES. Calls of active or inactive are those of the source.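 How the source made its calls, unless noted: active means inhibition at or above 50% at 10 µM; inactive means inhibition below 50%.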

Sequence of Voltage-gated potassium channel subunit beta-2 (Rattus norvegicus) (P62483 whole entry, looked up): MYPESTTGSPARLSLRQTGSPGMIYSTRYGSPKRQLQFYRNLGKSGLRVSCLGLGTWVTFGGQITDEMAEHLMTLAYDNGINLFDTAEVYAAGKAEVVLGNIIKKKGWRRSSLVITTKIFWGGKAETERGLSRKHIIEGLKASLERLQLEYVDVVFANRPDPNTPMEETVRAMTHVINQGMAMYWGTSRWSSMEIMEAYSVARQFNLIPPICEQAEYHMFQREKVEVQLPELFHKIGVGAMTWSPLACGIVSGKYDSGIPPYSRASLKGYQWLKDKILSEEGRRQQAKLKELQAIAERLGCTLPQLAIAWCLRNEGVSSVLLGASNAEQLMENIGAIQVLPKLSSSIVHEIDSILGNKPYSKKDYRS
Sequence of Muscarinic acetylcholine receptor M4 (Homo sapiens) (P08173 whole entry, looked up): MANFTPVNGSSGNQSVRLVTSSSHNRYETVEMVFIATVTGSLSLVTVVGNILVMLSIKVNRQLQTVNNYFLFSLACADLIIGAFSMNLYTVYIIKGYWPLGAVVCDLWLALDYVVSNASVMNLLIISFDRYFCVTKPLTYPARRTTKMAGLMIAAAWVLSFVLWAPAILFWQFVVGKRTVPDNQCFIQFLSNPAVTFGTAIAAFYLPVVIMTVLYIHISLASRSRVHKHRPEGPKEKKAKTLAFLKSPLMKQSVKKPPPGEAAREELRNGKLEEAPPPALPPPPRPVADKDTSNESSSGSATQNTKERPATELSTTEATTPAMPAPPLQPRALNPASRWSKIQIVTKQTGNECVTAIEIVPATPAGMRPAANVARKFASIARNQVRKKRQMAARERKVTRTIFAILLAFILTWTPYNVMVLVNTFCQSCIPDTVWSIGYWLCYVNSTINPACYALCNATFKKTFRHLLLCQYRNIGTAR

Usually inhibition stands for the change of the read-out against control, counted positive when it falls. For `Cc1cccc(N(C)C(=O)c2coc(=O)c3ccccc23)c1`, in assay [1], the cell count came to 199. Also, the inhibition in assay [1] was -0.8% (inactive); in assay [3] it was -1.9% (inactive); in assay [7], 14.1% (inactive); in assay [8] it was 26.6% (inactive). The inhibition of aggregation in assay [2] is -9.3% (inactive). In addition, the results for the nuclei count in assay [2] and in assay [3] were 105% and 104%, respectively. The results for the fluorescence slope in assay [4] and in assay [6] were -0.563 (inactive) and 0.00467 (inactive), respectively. In assay [5], the NADPH fluorescence slope is 1.4e-05 (inactive).
With `O=C(CNC(=O)c1cccs1)NCCN1CCN(c2ccccc2F)CC1`, the cell count in assay [1] stood at 585. In addition, the inhibition in assay [1] was -8.2% (inactive); in assay [3], -19.1% (inactive); in assay [7], 19.5% (inactive); in assay [8], 17.5% (inactive). The inhibition of aggregation in assay [2] is -28.3% (inactive). Further, the nuclei count was 99.6% in assay [2] and 106% in assay [3]. Moreover, the values for the fluorescence slope in assay [4] and in assay [6] were -0.451 (inactive) and 0.00484 (inactive), respectively. Further, the NADPH fluorescence slope in assay [5] was -3.9e-05 (inactive).
In the case of `c1ccc(CC2CCN(Cc3nc(-c4ccccc4)no3)CC2)cc1`, in assay [1], the cell count was 229. Also, the inhibition is 4.2% (inactive) in assay [1], -139% (inactive) in assay [3], 5.55% (inactive) in assay [7] and -19% (inactive) in assay [8]. In assay [2], the inhibition of aggregation was -5.2% (inactive). Besides, the nuclei count came to 81.6% in assay [2] and 124% in assay [3]. For the same compound, the fluorescence slope was -0.456 (inactive) in assay [4] and 0.00542 (inactive) in assay [6]. Moreover, the NADPH fluorescence slope in assay [5] is -1.9e-05 (inactive).
For `Cn1cnnc1SCC(=O)Nc1sc2c(c1C#N)CCCCC2`, the cell count in assay [1] amounted to 564. The inhibition was -29.4% (inactive) in assay [1], -29.2% (inactive) in assay [3], -24.5% (inactive) in assay [7] and -31.5% (inactive) in assay [8]. The inhibition of aggregation in assay [2] was 2.6% (inactive). Further, the nuclei count in assay [2] came out at 80.6%; in assay [3] it was 108%. Besides, the fluorescence slope in assay [4] was -0.499 (inactive); in assay [6], 0.00534 (inactive). Also, the NADPH fluorescence slope in assay [5] was 0.000104 (inactive).
For `Nc1nc2ccccc2n1/N=C/c1ccc(Br)cc1`, in assay [1], the cell count worked out at 334. Besides, the inhibition in assay [1] was -2.9% (inactive); in assay [3], 12.6% (inactive); in assay [7], -55% (inactive); in assay [8], -127% (inactive). For the same compound, the inhibition of aggregation in assay [2] was -2.4% (inactive). Besides, the nuclei count in assay [2] turned out to be 87.2%; in assay [3], 92.2%. Moreover, the fluorescence slope in assay [4] is -0.47 (inactive); in assay [6], 0.00585 (inactive). Also, the NADPH fluorescence slope in assay [5] is -3.8e-05 (inactive).
Regarding `Cn1c(NCc2cccc(Br)c2)nc2ccccc21`, in assay [1], the cell count was 337. In addition, the inhibition in assay [1] is -4.7% (inactive); in assay [3], -6.9% (inactive); in assay [7] it was 8.28% (inactive); in assay [8], 14.2% (inactive). In assay [2], the inhibition of aggregation was 3% (inactive). Besides, the values for the nuclei count in assay [2] and in assay [3] were 103% and 139%, respectively. In addition, the fluorescence slope is -0.528 (inactive) in assay [4] and 0.00491 (inactive) in assay [6]. Also, the NADPH fluorescence slope in assay [5] is -2.6e-05 (inactive).
Take `c1ccc2c(c1)ccc1nnc(-c3ccc4c(c3)OCO4)n12`: the cell count in assay [1] was determined as 338. In addition, the inhibition in assay [1] was -1.7% (inactive); in assay [3] it was -25.6% (inactive); in assay [7] it was -1.33% (inactive); in assay [8], 25.4% (inactive). For the same compound, the inhibition of aggregation in assay [2] is 18.1% (inactive). For the same compound, the values for the nuclei count in assay [2] and in assay [3] were 87.8% and 108%, respectively. In addition, the figures for the fluorescence slope in assay [4] and in assay [6] were -0.58 (inactive) and 0.00599 (inactive), respectively. The NADPH fluorescence slope in assay [5] is 1.5e-05 (inactive).
Consider `Cc1cc(NC(=O)CN2CCC(O)(c3cccc(F)c3)CC2)no1`, for which the cell count in assay [1] was found to be 584. The inhibition in assay [1] is -53.1% (inactive); in assay [3], -107% (inactive); in assay [7], -0.229% (inactive); in assay [8] it was 20.2% (inactive). Further, the inhibition of aggregation in assay [2] is 0.2% (inactive). For the same compound, the nuclei count in assay [2] amounted to 103%; in assay [3] it was 117%. Moreover, the fluorescence slope is -0.283 (inactive) in assay [4] and 0.00664 (inactive) in assay [6]. Further, the NADPH fluorescence slope in assay [5] is -1.6e-05 (inactive).
For `COC(=O)COc1ccc(S(=O)(=O)NCCC2=CCCCC2)cc1`, the cell count in assay [1] was determined as 515. In addition, the inhibition in assay [1] was -0.5% (inactive); in assay [3] it was -31.4% (inactive); in assay [7], 15.8% (inactive); in assay [8] it was 20.7% (inactive). For the same compound, the inhibition of aggregation in assay [2] was 29% (inactive). Also, the nuclei count in assay [2] stood at 79.1%; in assay [3], 107%. Moreover, the fluorescence slope in assay [4] is -0.544 (inactive); in assay [6] it was 0.00377 (inactive). Also, the NADPH fluorescence slope in assay [5] is -2.1e-05 (inactive).
For `CN(c1ccccc1)C(c1ccc(F)cc1)c1nnnn1CC1CCCO1` (centres undefined), the cell count in assay [1] came out at 762. In addition, the inhibition in assay [1] is -2.9% (inactive); in assay [3], -61.8% (inactive); in assay [7], 16% (inactive); in assay [8] it was 42.3% (inactive). Besides, the inhibition of aggregation in assay [2] was -1.8% (inactive). The results for the nuclei count in assay [2] and in assay [3] were 100% and 132%, respectively. For the same compound, the fluorescence slope is -0.288 (inactive) in assay [4] and 0.00686 (inactive) in assay [6]. Besides, the NADPH fluorescence slope in assay [5] was -1.6e-05 (inactive).
Take `CC1CC(C)CN(CCCNC(=O)COc2cc(=O)n(C)c3ccccc23)C1` (centres undefined): in assay [1], the cell count is 347. The inhibition in assay [1] is 3.3% (inactive); in assay [3], -10.4% (inactive); in assay [7], 11.3% (inactive); in assay [8], 36.3% (inactive). In addition, the inhibition of aggregation in assay [2] is -17.3% (inactive). Further, the nuclei count in assay [2] was 99%; in assay [3], 122%. The results for the fluorescence slope in assay [4] and in assay [6] were -0.408 (inactive) and 0.00505 (inactive), respectively. Further, in assay [5], the NADPH fluorescence slope is -7e-05 (inactive).
Regarding `CC(Sc1nnc(-c2cc3ccccc3o2)n1-c1ccccc1)C(=O)O` (centres undefined), the cell count in assay [1] is 613. Besides, the inhibition was 0.8% (inactive) in assay [1], -223% (inactive) in assay [3], 21.2% (inactive) in assay [7] and 39.8% (inactive) in assay [8]. Besides, in assay [2], the inhibition of aggregation is 14.7% (inactive). Further, the nuclei count in assay [2] was found to be 105%; in assay [3], 108%. Besides, the results for the fluorescence slope in assay [4] and in assay [6] were -0.585 (inactive) and 0.00554 (inactive), respectively. Moreover, the NADPH fluorescence slope in assay [5] is -5.2e-05 (inactive).
Take `Cn1c(=O)c2c(ncn2CC(O)CNc2ccc(Cl)cc2)n(C)c1=O` (centres undefined): the cell count in assay [1] stood at 629. Besides, the inhibition in assay [1] is -6.3% (inactive); in assay [3], -104% (inactive); in assay [7], 3.66% (inactive); in assay [8] it was 2.85% (inactive). The inhibition of aggregation in assay [2] is -15.7% (inactive). For the same compound, the nuclei count in assay [2] came out at 100%; in assay [3], 110%. The fluorescence slope is -0.447 (inactive) in assay [4] and 0.00475 (inactive) in assay [6]. For the same compound, the NADPH fluorescence slope in assay [5] is 3.3e-05 (inactive).
Take `COC(=O)c1c(N)nc(C)n1-c1ccc(OC)cc1`: the cell count in assay [1] was 324. For the same compound, the inhibition in assay [1] is -9.2% (inactive); in assay [3], 2.7% (inactive); in assay [7], 5.37% (inactive); in assay [8], 9.69% (inactive). The inhibition of aggregation in assay [2] is 32.1% (active). In addition, the nuclei count in assay [2] stood at 70.1%; in assay [3], 103%. Moreover, the fluorescence slope in assay [4] was -0.364 (inactive); in assay [6], 0.00554 (inactive). In assay [5], the NADPH fluorescence slope is 3e-05 (inactive).
